Entries after “also recorded” stand apart in the source; their conditions may differ. Like-named read-outs stand apart in the source and are kept apart here.
How the values were obtained:
[1] = tested on: NSCLC cell lines harboring KRAS mutations; details: nonclinical studies; ref [15]; cited from earlier work
[2] = First-in-human dose escalation: DLTs and MTD/RP2D; assay type: in vivo
Method in brief: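 Oral test compound once daily, starting at 60 mg/m2 (0.1 of preclinical non-severely toxic dose). Accelerated titration used 100% increments until ≥Grade 2 toxicity (alopecia excepted), then 3+3 with 25–50% steps. BSA-based dosing (actual dose −20 to +15% of calculated) later switched to flat doses to nearest 50 mg. Taxanes given IV. Toxicity graded by investigator per CTCAE v4.03.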

[3] = tested on: metastatic or advanced solid malignant tumors; experiment: Anti-tumor activity, RECIST 1.1, investigator assessed; assay type: in vivo, human
Method in brief: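 Investigator-assessed RECIST 1.1 response in patients with measurable disease. Oral test compound given once daily continuously, alone or ~2 h before IV paclitaxel at label or institutional dose and schedule. Time to progression is given as a median in weeks by tumor type and KRAS status.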

clinical = details: human, in vivo, po
[4] = 12-lead ECG and 24-hour Holter monitoring; assay type: in vivo, human; details: ECG and Holter monitoring around first dose
Method in brief: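 Oral test compound given once daily, first two doses 3–7 days apart. 12-lead ECGs were part of safety assessments. 24-hour digital Holter monitoring was run around the first dose to detect QTc changes.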

[5] = assay type: in vivo, human
[6] = TEAE, all dose levels, label TVB-2640 = monotherapy
[7] = across all dose levels, label TVB-2640 = monotherapy

## TVB-3166
[1]
  sensitivity of KRAS^MUT versus KRAS^WT NSCLC cell lines to killing: more sensitive to killing with FASN inhibition than KRAS wild-type (KRAS^WT) lines

## Cc1nnc(-c2cc(C(=O)N3CCC(c4ccc(C#N)cc4)CC3)c(C)cc2C2CCC2)[nH]1 [TVB-2640]
[2]; Grade 3 with paclitaxel, label TVB-2640 = monotherapy
  DLT: PPE syndrome: 3 n
[2]; all dose levels, label TVB-2640 = monotherapy
  DLTs, total number: 6
[2]; in vivo
  nature of DLTs: reversible skin and ocular effects
[2]; label TVB-2640 = monotherapy (N = 6)
  DLTs at 200 mg flat dose: no DLTs observed
[2]; monotherapy
  DLT: Grade 3 corneal edema: 1 n
  DLT: iritis: 1 n
  DLT: keratitis: 1 n
[2]; monotherapy, bilateral eye keratitis and PPE syndrome
  patients with DLTs at 250 mg flat dose: 2 of 6
[2]; monotherapy, depending on body surface area
  flat dose equivalent of the MTD/RP2D: 150 to 200 mg
[3]; 6/53 evaluable patients with paclitaxel, label TVB-2640 = monotherapy
  PR rate (confirmed) / best response of CR or PR: no patient treated with monotherapy had a complete or partial response; also recorded: No patient had a best response of complete response (CR) or partial response (PR)
[3]; median, N = 6 monotherapy, label TVB-2640 = monotherapy
  time to progression (TTP), NSCLC KRAS^WT disease: 5 weeks
[3]; median, N = 11 monotherapy, label TVB-2640 = monotherapy
  time to progression (TTP), NSCLC KRAS^MUT disease: 22 weeks
[3]; monotherapy, 29/69 evaluable patients
  patients who experienced SD: 42%
clinical
  Tmax: ~4 h
  half-life: 10 to 13 h
[4]
  QTc prolonging effect: no clinically relevant QTc prolonging effect; also recorded: no significant gastrointestinal or serum chemistry toxicities or evidence of QTc prolongation; also recorded: no evidence of QTc prolongation
[5]; Any Grade, N = 76 monotherapy, N = 55 + paclitaxel
  Any TEAE: 75 (98.7) n (%)
[5]; TEAE, Any Grade
  Blood and lymphatic system disorders: 11 (14•5) n (%)
  Eye disorders: 38 (50.0) n (%)
  Gastrointestinal disorders: 52 (68.4) n (%)
  Infections and infestations: 36 (47.4) n (%)
  Investigations: 22 (28•9) n (%)
  Metabolism and nutrition system disorders: 31 (40•8) n (%)
  Musculoskeletal and connective tissue disorders: 20 (26•3) n (%)
  Nervous system disorders: 27 (35•5) n (%)
  Respiratory, thoracic, and mediastinal disorders: 34 (44•7) n (%)
  Skin and subcutaneous tissue disorders: 63 (82.9) n (%)
[5]; [6]
  PPE syndrome, incidence: 46%
  alopecia, incidence: 61%
  fatigue, incidence: 37%
[5]; TEAE, monotherapy
  decreased appetite, incidence: 26%
  dry eye, incidence: 17%
  dry skin, incidence: 22%
  lacrimation increased, incidence: 13%
  rash, incidence: 11%
  skin exfoliation, incidence: 12%
[5]; TEAE, ≥Grade 3
  Blood and lymphatic system disorders: 3 (3•9) n (%)
  Eye disorders: 3 (3.9) n (%)
  Gastrointestinal disorders: 3 (3.9) n (%)
  Infections and infestations: 5 (6.6) n (%)
  Investigations: 6 (7•9) n (%)
  Metabolism and nutrition system disorders: 5 (6•6) n (%)
  Musculoskeletal and connective tissue disorders: 3 (3•9) n (%)
  Nervous system disorders: 1 (1•3) n (%)
  Respiratory, thoracic, and mediastinal disorders: 2 (2•6) n (%)
  Skin and subcutaneous tissue disorders: 8 (10.5) n (%)
[5]; [7]
  adverse events resulting in dose reduction, patients: 28%
  adverse events resulting in treatment discontinuation, patients: 22%
[5]; human, in vivo
  >Grade 2 skin or eye toxicities at the MTD: no >Grade 2 skin or eye toxicities were observed
[5]; label TVB-2640 = monotherapy
  patients with serious pneumonitis: not observed
[5]; ≥Grade 3, N = 76 monotherapy, N = 55 + paclitaxel
  Any ≥Grade 3 TEAE: 44 (57.9) n (%)
